Reference: ChEMBL document CHEMBL3616442, “Unconventional Knoevenagel-type indoles: Synthesis and cell-based studies for the identification of pro-apoptotic agents” (Eur J Med Chem, 2015)

Columns and labels:
MT4 = experiment: Antiproliferative activity against human MT4 cells after 96 hrs by MTT assay; type: functional, cell-based; conditions: MT4, 96 h
Method in brief: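 Exponentially growing MT-4 cells (CD4+ human T-cells carrying integrated HTLV-1 genome), seeded at 1×10^5 cells/mL in RPMI-1640 with 10% FCS and antibiotics. Serial dilutions of compound (DMSO stock 100 mM, diluted in medium), 37 °C, 5% CO₂, 96 h. Viability read by MTT. 50% inhibition versus untreated controls by linear regression. Mean ± SD of three independent determinations.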

CCRF-CEM = experiment: Cytotoxicity against human CCRF-CEM cells after 96 hrs by MTT assay; type: functional, cell-based
Method in brief: (§1)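 ATCC cell lines, mycoplasma-free by Hoechst staining. Haematological lines in RPMI-1640, solid-tumour and normal fibroblast lines in their own media, all with 10% FCS and antibiotics, at 37 °C in 5% CO₂. Compounds added as serial dilutions from a 100 mM DMSO stock diluted in medium. Viability by MTT after 96 h at 37 °C. Mean ± SD of three independent determinations.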

WIL2-NS = experiment: Cytotoxicity against human WIL2-NS cells after 96 hrs by MTT assay; type: functional, cell-based; method in brief: as §1
CCRF-SB = experiment: Cytotoxicity against human CCRF-SB cells after 96 hrs by MTT assay; type: functional, cell-based; method in brief: as §1
MRC5 = experiment: Cytotoxicity against human MRC5 cells after 96 hrs by MTT assay; type: cell-based; conditions: MRC5, 96 h; method in brief: as §1
[1] = Cytotoxicity against human CRL7065 cells after 96 hrs by MTT assay; type: cell-based; conditions: CRL-7065, 96 h; method in brief: as §1
SK-MEL-28 [2] = experiment: Cytotoxicity against human SK-MEL-28 cells after 96 hrs by MTT assay; type: functional, cell-based; conditions: SK-MEL-28, 96 h; method in brief: as §1
[3] = Cytotoxicity against human SKMES1 cells after 96 hrs by MTT assay; type: functional, cell-based; conditions: SK-MES-1, 96 h; method in brief: as §1
DU-145 [4] = experiment: Cytotoxicity against human DU145 cells after 96 hrs by MTT assay; type: functional, cell-based; conditions: DU-145, 96 h; method in brief: as §1
HepG2 = experiment: Cytotoxicity against human HepG2 cells after 96 hrs by MTT assay; type: functional, cell-based; conditions: HepG2, 96 h; method in brief: as §1
MCF7 [5] = experiment: Cytotoxicity against human MCF7 cells after 96 hrs by MTT assay; type: functional, cell-based; conditions: MCF7, 96 h; method in brief: as §1
SR = experiment: Growth inhibition of human SR cells after 48 hrs by sulforhodamine B assay; type: functional
[6] = Growth inhibition of human EKVX cells after 48 hrs by sulforhodamine B assay; type: functional
Method in brief: (§2)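 NCI 60-cell-line screen. Compounds tested at five 10-fold dilutions from 10^-4 to 10^-8 M. Cells exposed for the last 48 h of a 72 h incubation, growth estimated by sulforhodamine B protein assay. GI50 is the concentration giving 50% growth inhibition. Values beyond the tested range are expressed as greater or lesser than the extreme concentration.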

[7] = Growth inhibition of human COLO205 cells after 48 hrs by sulforhodamine B assay; type: functional; conditions: COLO 205, 48 h; method in brief: as §2
HCT-116 = experiment: Growth inhibition of human HCT116 cells after 48 hrs by sulforhodamine B assay; type: functional; conditions: HCT-116, 48 h; method in brief: as §2
SF-268 = experiment: Growth inhibition of human SF268 cells after 48 hrs by sulforhodamine B assay; type: functional; conditions: SF-268, 48 h
[8] = Growth inhibition of human LOXIMVI cells after 48 hrs by sulforhodamine B assay; type: functional; conditions: LOX IMVI; method in brief: as §2
M14 = experiment: Growth inhibition of human M14 cells after 48 hrs by sulforhodamine B assay; type: functional; conditions: M14, 48 h; method in brief: as §2
SK-MEL-28 [9] = experiment: Growth inhibition of human SK-MEL-28 cells after 48 hrs by sulforhodamine B assay; type: functional; conditions: SK-MEL-28, 48 h
IGROV-1 = experiment: Growth inhibition of human IGROV1 cells after 48 hrs by sulforhodamine B assay; type: functional; conditions: IGROV-1, 48 h; method in brief: as §2
SK-OV-3 = experiment: Growth inhibition of human SKOV3 cells after 48 hrs by sulforhodamine B assay; type: functional; conditions: SK-OV-3, 48 h
UO-31 = experiment: Growth inhibition of human UO31 cells after 48 hrs by sulforhodamine B assay; type: functional; conditions: UO-31, 48 h
DU-145 [10] = experiment: Growth inhibition of human DU145 cells after 48 hrs by sulforhodamine B assay; type: functional; conditions: DU-145, 48 h; method in brief: as §2
MCF7 [11] = experiment: Growth inhibition of human MCF7 cells after 48 hrs by sulforhodamine B assay; type: functional; conditions: MCF7, 48 h; method in brief: as §2
MDA-MB-231 = experiment: Growth inhibition of human MDA-MB-231 cells after 48 hrs by sulforhodamine B assay; type: functional; conditions: MDA-MB-231, 48 h; method in brief: as §2
HL-60 [12] = experiment: Antiproliferative activity against human HL60 cells after 3 days incubation by alamar blue method; type: functional; conditions: for GI50: HL-60, 72 h
Method in brief: (§3)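 HL-60 and K562 grown in RPMI 1640, MCF-7 in DMEM, each with 10% FCS, penicillin G and streptomycin. Seeded at 4x10⁴ (HL-60, K562) or 2x10⁴ (MCF-7) cells per well with serial compound dilutions, incubated 3 days at 37 °C. Alamar blue added for 3 h at 37 °C in the dark, fluorescence read at ex 544/em 590 nm. IC50 versus untreated controls by linear regression.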

K562 [13] = experiment: Antiproliferative activity against human K562 cells after 3 days incubation by alamar blue method; type: functional; conditions: for GI50: K562, 72 h; method in brief: as §3
MCF7 [14] = experiment: Antiproliferative activity against human MCF7 cells after 3 days incubation by alamar blue method; type: functional; conditions: for GI50: MCF7, 72 h; method in brief: as §3
HL-60 [15] = experiment: Induction of apoptosis in human HL60 cells by propidium iodide staining based flow cytometric analysis; type: functional; conditions: TDE = time-dependent effect
Method in brief: (§4)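 After treatment, cells harvested, fixed in ice-cold 70% ethanol at 4 °C, stained 30 min at 37 °C in the dark with 100 µg/mL propidium iodide plus 10 µg/mL RNase A; 10,000 gated cells analysed at 488 nm with debris excluded; apoptosis followed over time; mean ± S.E.M. of three independent experiments run in triplicate.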

K562 [16] = experiment: Induction of apoptosis in human K562 cells by propidium iodide staining based flow cytometric analysis; type: functional; method in brief: as §4
MCF7 [17] = experiment: Induction of apoptosis in human MCF7 cells by propidium iodide staining based flow cytometric analysis; type: functional; conditions: TDE = time-dependent effect; method in brief: as §4

SMILES	EC50 (MT4) [µM]	GI50 (SR) [µM]	GI50 [6] [µM]	GI50 [7] [µM]	GI50 (HCT-116) [µM]	GI50 (SF-268) [µM]	GI50 [8] [µM]	GI50 (M14) [µM]	GI50 (SK-MEL-28 [9]) [µM]	GI50 (IGROV-1) [µM]	GI50 (SK-OV-3) [µM]	GI50 (UO-31) [µM]	GI50 (DU-145 [10]) [µM]	GI50 (MCF7 [11]) [µM]	GI50 (MDA-MB-231) [µM]	Activity (HL-60 [12])	GI50 (HL-60 [12]) [µM]	Activity (K562 [13])	GI50 (K562 [13]) [µM]	Activity (MCF7 [14])	other results
COc1ccc2[nH]c(-c3ccccc3)c(/C=C(\C#N)S(=O)(=O)c3ccccc3)c2c1	1.3	2.2	6.9	7.4	3.7	13.3	7.4	3.7	6.1	4.8	7.1	4	10.1	3.9	7.5						EC50 (CCRF-CEM): 1.5 µM; EC50 (WIL2-NS): 2.8 µM; EC50 (CCRF-SB): 1.9 µM; EC50 (MRC5): 14 µM; EC50 [1]: 11 µM; EC50 (SK-MEL-28 [2]): 10 µM; EC50 [3]: 12 µM; EC50 (DU-145 [4]): 10 µM; EC50 (HepG2): 9.6 µM; EC50 (MCF7 [5]): 12 µM
COc1ccc(-c2[nH]c3ccccc3c2C=C(C#N)C#N)cc1	0.3		0.656	0.223	0.411	0.709	1.8	0.295	1.2	1.4	0.445	2.8	0.484	0.347	0.562	Dose-dependent effect	1.08	Dose-dependent effect	4.78	Dose-dependent effect	GI50 (MCF7 [14]): > 10 µM; Activity (HL-60 [15]): tde; Activity (K562 [16]): 44.4%; Activity (K562 [16]; TDE = time-dependent effect): tde; Activity (MCF7 [17]): tde
CC(=O)/C(=C\c1c(-c2ccccc2)[nH]c2ccccc12)S(C)(=O)=O	0.5		6.4	3	2.9	4.2	3.4	1.6	3.3	8.3	4.4	5.8	3.5	2.7	5.5	Dose-dependent effect	2.57	Dose-dependent effect	7.71	Dose-dependent effect	GI50 (MCF7 [14]): > 10 µM; Activity (HL-60 [15]): tde; Activity (K562 [16]; TDE = time-dependent effect): tde; Activity (MCF7 [17]): tde
COC(=O)/C(=C\c1c(-c2ccccc2)[nH]c2ccccc12)S(C)(=O)=O	0.4	8.1	8.9	4.4	4.2	4.3	5.1	3.3	6	1.7	12.1	5.5	2.5	2.9	2.4						
COc1ccc2[nH]c(-c3ccccc3)c(C=C(C#N)C#N)c2c1	1	0.865	4.1	2.1	4.4	8.3	4.9	2.3	4.4	8.4	4.8	6.4	6.5	2.2	3.8						
